Source: ChEMBL document CHEMBL3603811, “Design, chemical synthesis and biological evaluation of 3-spiromorpholinone/3-spirocarbamate androsterone derivatives as inhibitors of 17β-hydroxysteroid dehydrogenase type 3” (Bioorg Med Chem, 2015)

How the values were obtained:
[1] = target: T1, 17-beta-hydroxysteroid dehydrogenase type 3 (Rattus norvegicus) (UniProt O54939); assay: Inhibition of 17beta-HSD3 in rat testes microsomes using [14C]-4-androstene-3,17-dione as substrate measured based on 18% of initial enzyme transformation at 1 uM after 2 hrs; settings: Testis
T1 sequence (whole entry): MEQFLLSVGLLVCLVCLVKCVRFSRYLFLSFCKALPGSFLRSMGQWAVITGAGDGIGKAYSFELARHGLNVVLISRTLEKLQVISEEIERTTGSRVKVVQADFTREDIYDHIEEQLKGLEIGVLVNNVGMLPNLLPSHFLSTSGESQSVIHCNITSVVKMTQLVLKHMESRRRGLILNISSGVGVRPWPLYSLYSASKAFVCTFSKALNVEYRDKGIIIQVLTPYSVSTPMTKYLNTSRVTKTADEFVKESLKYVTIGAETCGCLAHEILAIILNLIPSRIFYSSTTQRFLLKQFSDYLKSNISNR
Procedure, shortened: (§1)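 Rat testis microsomes: homogenate in phosphate/sucrose/EDTA buffer pH 7.5 with protease inhibitors, spun 12,500g, then pellet from 100,000g, at 4 °C. Reaction 2 h at 37 °C in 50 mM sodium phosphate pH 7.4, 20% glycerol, 1 mM EDTA, with NADPH and [14C]-Δ4-dione (50 nM). Inhibitor in DMSO. [14C]-T and substrate identified against reference steroids and quantified. Percent transformation and percent inhibition calculated.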

[2] = target: T2, 17-beta-hydroxysteroid dehydrogenase type 3 (Rattus norvegicus, UniProt O54939); assay: Inhibition of 17beta-HSD3 in rat testes microsomes using [14C]-4-androstene-3,17-dione as substrate after 2 hrs; parameters: species or system Testis; procedure, shortened: as §1
T2 sequence (O54939 whole entry): T1 sequence (whole entry)

[3] = target: T1, 17-beta-hydroxysteroid dehydrogenase type 3 (Rattus norvegicus); assay: Inhibition of 17beta-HSD3 in rat testes microsomes using [14C]-4-androstene-3,17-dione as substrate measured based on 18% of initial enzyme transformation at 0.01 uM after 2 hrs; settings: Testis; procedure, shortened: as §1
[4] = target: T3, 17-beta-hydroxysteroid dehydrogenase type 3 (Homo sapiens) (UniProt P37058); assay: Inhibition of 17beta-HSD3 (unknown origin) expressed in human LNCaP cells using [14C]-4-androstene-3,17-dione as substrate at 1 uM after 3 hrs; type: cell-based
T3 sequence (whole entry): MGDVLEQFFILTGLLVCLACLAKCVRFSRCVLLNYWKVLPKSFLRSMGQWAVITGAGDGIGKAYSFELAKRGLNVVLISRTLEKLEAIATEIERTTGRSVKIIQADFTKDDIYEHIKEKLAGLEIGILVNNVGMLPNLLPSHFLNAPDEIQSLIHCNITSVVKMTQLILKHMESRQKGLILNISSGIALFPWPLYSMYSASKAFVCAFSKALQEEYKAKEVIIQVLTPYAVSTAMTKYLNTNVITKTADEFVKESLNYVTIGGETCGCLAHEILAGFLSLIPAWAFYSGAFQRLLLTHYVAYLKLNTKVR
Procedure, shortened: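 LNCaP cells stably transfected with 17β-HSD3, kept under hygromycin, which was omitted during assay. 15,000 cells/well grown 3 days in protocol medium, then given 15 nM [14C]-4-androstene-3,17-dione plus inhibitor in DMSO (final 0.05%) for 3 h. Steroids extracted from medium, separated by TLC and quantified. Percent inhibition of T formation calculated.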

LAPC4 [5] = assay: Androgenic activity in human LAPC4 cells expressing androgen receptor assessed as induction of cell proliferation at 1 uM after 3 days by MTS assay relative to control; type: functional
Procedure, shortened: (§2)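 LAPC-4 (AR+) cells in RPMI-1640 with 5% dextran-coated charcoal-treated FBS to remove hormones. Triplicate cultures of 10,000 cells preincubated 24 h at 37 °C, 5% CO2. Compounds from 10^-2 M DMSO stock, diluted in medium, added for 3 days (final DMSO 0.05%; vehicle controls). Growth read by MTS. Androgenicity = % proliferation minus basal set at 100%.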

[6] = target: T1, 17-beta-hydroxysteroid dehydrogenase type 3 (Rattus norvegicus); assay: Ratio of delta4-dione IC50 to compound IC50 for 17beta-HSD3 in rat testes microsomes; settings: Testis
[7] = target: T1, 17-beta-hydroxysteroid dehydrogenase type 3 (Rattus norvegicus); assay: Inhibition of 17beta-HSD3 in rat testes microsomes using [14C]-4-androstene-3,17-dione as substrate measured based on 18% of initial enzyme transformation at 0.1 uM after 2 hrs; settings: Testis; procedure, shortened: as §1
LAPC4 [8] = assay: Androgenic activity in human LAPC4 cells expressing androgen receptor assessed as induction of cell proliferation at 0.1 uM after 3 days by MTS assay relative to control; type: functional; procedure, shortened: as §2
[9] = target: T1, 17-beta-hydroxysteroid dehydrogenase type 3 (Rattus norvegicus); assay: Inhibition of 17beta-HSD3 in rat testes microsomes using [14C]-4-androstene-3,17-dione as substrate measured based on 33% of initial enzyme transformation at 1 uM after 2 hrs; settings: Testis; procedure, shortened: as §1
[10] = target: T1, 17-beta-hydroxysteroid dehydrogenase type 3 (Rattus norvegicus); assay: Inhibition of 17beta-HSD3 in rat testes microsomes using [14C]-4-androstene-3,17-dione as substrate measured based on 33% of initial enzyme transformation at 10 uM after 2 hrs; settings: Testis; procedure, shortened: as §1
[11] = target: T1, 17-beta-hydroxysteroid dehydrogenase type 3 (Rattus norvegicus); assay: Inhibition of 17beta-HSD3 in rat testes microsomes using [14C]-4-androstene-3,17-dione as substrate measured based on 33% of initial enzyme transformation at 0.1 uM after 2 hrs; settings: Testis; procedure, shortened: as §1
[12] = target: T1, 17-beta-hydroxysteroid dehydrogenase type 3 (Rattus norvegicus); assay: Inhibition of 17beta-HSD3 in rat testes microsomes using [14C]-4-androstene-3,17-dione as substrate measured based on 4% of initial enzyme transformation at 10 uM after 2 hrs; settings: Testis; procedure, shortened: as §1
[13] = target: T1, 17-beta-hydroxysteroid dehydrogenase type 3 (Rattus norvegicus); assay: Inhibition of 17beta-HSD3 in rat testes microsomes using [14C]-4-androstene-3,17-dione as substrate measured based on 4% of initial enzyme transformation at 1 uM after 2 hrs; settings: Testis; procedure, shortened: as §1
[14] = target: T3, 17-beta-hydroxysteroid dehydrogenase type 3 (Homo sapiens); settings: LNCaP, 0.5 uM

Structure (SMILES)	inhibition [1]	IC50 [2]	inhibition [3]	inhibition [4]	Activity (LAPC4 [5])	Ratio IC50 [6]	inhibition [7]	Activity (LAPC4 [8])	inhibition [9]	inhibition [10]	inhibition [11]	inhibition [12]	inhibition [13]	inhibition [14]
C[C@]12CC[C@@]3(C[C@@H]1CC[C@@H]1[C@@H]2CC[C@]2(C)C(=O)CC[C@@H]12)CN(S(=O)(=O)c1ccc(C(F)(F)F)cc1)CC(=O)O3	85.1%	28 nM	32.9%	10%	0%	6	48.6%	0%	–	–	–	–	–	–
C[C@]12CC[C@@]3(C[C@@H]1CC[C@@H]1[C@@H]2CC[C@]2(C)C(=O)CC[C@@H]12)CN(CCCCc1ccccc1)CC(=O)O3	–	–	–	–	19.2%	–	–	5.3%	91.1%	91.3%	79.9%	–	–	–
C[C@]12CC[C@@H](O)C[C@@H]1CC[C@@H]1[C@@H]2CC[C@]2(C)C(=O)CC[C@@H]12 [ANDROSTERONE]	–	90 nM	–	–	–	–	–	–	–	–	–	–	–	–
C[C@]12CC[C@@]3(C[C@@H]1CC[C@@H]1[C@@H]2CC[C@]2(C)C(=O)CC[C@@H]12)CN(Cc1ccc(Br)cc1)CC(=O)O3	–	–	–	–	45.7%	–	–	21.8%	92.9%	91.6%	79.1%	–	–	–
C[C@]12CC[C@@]3(C[C@@H]1CC[C@@H]1[C@@H]2CC[C@]2(C)C(=O)CC[C@@H]12)CN(C(=O)c1ccc(C(F)(F)F)cc1)CC(=O)O3	87.1%	88 nM	24.3%	40%	0%	2	45.4%	0%	–	–	–	–	–	–
C[C@]12CC[C@@]3(C[C@@H]1CC[C@@H]1[C@@H]2CC[C@]2(C)C(=O)CC[C@@H]12)CN(Cc1ccccc1)CC(=O)O3	89.2%	–	27.2%	–	30.5%	–	56%	8.1%	91.6%	94.3%	80.8%	95.2%	90.9%	–
C[C@]12CC[C@@]3(C[C@@H]1CC[C@@H]1[C@@H]2CC[C@]2(C)C(=O)CC[C@@H]12)CN(Cc1ccc(-c2ccccc2)cc1)CC(=O)O3	–	–	–	–	55.1%	–	–	47.7%	93.1%	95.2%	81.9%	–	–	–
C[C@]12CC[C@@]3(C[C@@H]1CC[C@@H]1[C@@H]2CC[C@]2(C)C(=O)CC[C@@H]12)CN(Cc1ccc(OC(F)(F)F)cc1)CC(=O)O3	–	–	–	–	74.9%	–	–	45.9%	93.8%	95.7%	79%	–	–	–
C[C@]12CCC(=O)C=C1CC[C@@H]1[C@@H]2CC[C@]2(C)C(=O)CC[C@@H]12 [ANDROSTENEDIONE]	–	169 nM	–	–	–	–	–	–	–	–	–	–	–	–
C[C@]12CC[C@@]3(C[C@@H]1CC[C@@H]1[C@@H]2CC[C@]2(C)C(=O)CC[C@@H]12)CN(CCc1ccccc1)CC(=O)O3	–	–	–	–	79.7%	–	–	48.9%	92.2%	95.2%	78.5%	–	–	–
O=C1OC2(CCCCC2)CN[C@H]1Cc1ccccc1	–	–	–	–	–	–	–	–	–	20.6%	–	–	–	–
C[C@]12CC[C@@]3(C[C@@H]1CC[C@@H]1[C@@H]2CC[C@]2(C)C(=O)CC[C@@H]12)CN(CCCc1ccccc1)CC(=O)O3	–	–	–	–	55.5%	–	–	64.9%	90.5%	92.3%	74.9%	–	–	–
C[C@]12CC[C@@]3(C[C@@H]1CC[C@@H]1[C@@H]2CC[C@]2(C)C(=O)CC[C@@H]12)CN(Cc1ccc(C(F)(F)F)cc1)CC(=O)O3	–	–	–	–	31.7%	–	–	12.3%	94%	91.2%	83.4%	–	–	–
O=C1OC2(CCCCC2)CN(Cc2ccccc2)[C@H]1Cc1ccccc1	–	–	–	–	–	–	–	–	–	29.2%	–	–	–	–
CC(C)C[C@H]1C(=O)O[C@@]2(CC[C@@]3(C)[C@@H](CC[C@@H]4[C@@H]3CC[C@]3(C)C(=O)CC[C@@H]43)C2)CN1Cc1ccccc1	93.1%	–	–	–	44.2%	–	62.9%	8.4%	–	–	–	87.1%	77.3%	–
C[C@]12CC[C@@]3(C[C@@H]1CC[C@@H]1[C@@H]2CC[C@]2(C)C(=O)CC[C@@H]12)CN(Cc1ccc(OCc2ccccc2)cc1)CC(=O)O3	–	–	–	–	16.7%	–	–	0%	90.8%	93.4%	80.4%	–	–	–
C[C@]12CC[C@@]3(C[C@@H]1CC[C@@H]1[C@@H]2CC[C@]2(C)C(=O)CC[C@@H]12)CN(CCc1ccc(C(F)(F)F)cc1)CC(=O)O3	–	–	–	–	76.1%	–	–	40.2%	92.1%	93.3%	70.7%	–	–	–
C[C@@H]1CN(S(=O)(=O)c2ccccc2C(F)(F)F)[C@@H](C)CN1C[C@@]1(O)CC[C@@]2(C)[C@@H](CC[C@@H]3[C@@H]2CC[C@]2(C)C(=O)CC[C@@H]32)C1	–	13 nM	32.4%	–	0%	–	43.7%	0%	94.4%	94%	89.4%	97.1%	96.4%	100%
